Test results from ChEMBL document CHEMBL2380254, “Optimization of tocotrienols as antiproliferative and antimigratory leads” (Eur J Med Chem, 2013).

What was measured:
T47D = test: Growth inhibition of human T47D cells assessed as cell growth at 10 uM after 48 hrs by sulforhodamine B assay; type: functional; settings: read-out: Activity
In short: (§1)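 Single-dose NCI-60 test at 10 µM. Cells were grown in RPMI 1640 with 5% FBS and 2 mM L-glutamine, preincubated 24 h, with T0 plates TCA-fixed. Exposure was 48 h at 37 °C, 5% CO2. Cells were fixed with cold TCA (final 10%, 4 °C, 60 min), stained with SRB and read at 515 nm. Percent growth was taken relative to T0 and untreated control; negative values denote cell kill.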

MDA-MB-231 [1] = test: Growth inhibition of human MDA-MB-231 cells assessed as cell growth at 10 uM after 48 hrs by sulforhodamine B assay; type: functional; settings: MDA-MB-231, 48 h, read-out: Activity
In short: (§2)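 Single-dose NCI-60 screen: adherent cells in RPMI 1640 with 5% FBS were exposed to 10 µM for 48 h at 37 °C after a 24 h preincubation. They were fixed in situ with cold TCA (10% final), stained with 0.4% SRB in 1% acetic acid, solubilized in 10 mM Tris base, and read at 515 nm. Percent growth was taken relative to time-zero and control plates.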

MCF7 = test: Growth inhibition of human MCF7 cells assessed as cell growth at 10 uM after 48 hrs by sulforhodamine B assay; type: functional; settings: MCF7, 48 h, read-out: Activity; in short: as §2
TK-10 = test: Growth inhibition of human TK10 cells assessed as cell growth at 10 uM after 48 hrs by sulforhodamine B assay; type: functional; settings: TK-10, 48 h, read-out: Activity; in short: as §1
SN12C = test: Growth inhibition of human SN12C cells assessed as cell growth at 10 uM after 48 hrs by sulforhodamine B assay; type: functional; settings: read-out: Activity; in short: as §1
RXF 393 = test: Growth inhibition of human RXF393 cells assessed as cell growth at 10 uM after 48 hrs by sulforhodamine B assay; type: functional; settings: RXF 393, 48 h, read-out: Activity; in short: as §2
SK-MEL-5 = test: Growth inhibition of human SK-MEL-5 cells assessed as cell growth at 10 uM after 48 hrs by sulforhodamine B assay; type: functional; settings: SK-MEL-5, 48 h, read-out: Activity; in short: as §2
SF-295 = test: Growth inhibition of human SF295 cells assessed as cell growth at 10 uM after 48 hrs by sulforhodamine B assay; type: functional; settings: SF-295, 48 h, read-out: Activity; in short: as §2
HT-29 = test: Growth inhibition of human HT-29 cells assessed as cell growth at 10 uM after 48 hrs by sulforhodamine B assay; type: functional; settings: HT-29, 48 h, read-out: Activity
In short: (§3)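 NCI-60 single-dose screen at 10 µM: cells in RPMI 1640 with 5% FBS, preincubated 24 h, then exposed 48 h at 37 °C. TCA fixation (16% final for suspension cells), SRB staining, absorbance 515 nm. Percent growth relative to time-zero and untreated control plates; negative values indicate cell kill.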

COLO 205 = test: Growth inhibition of human COLO205 cells assessed as cell growth at 10 uM after 48 hrs by sulforhodamine B assay; type: functional; settings: COLO 205, 48 h, read-out: Activity; in short: as §3
HOP-62 = test: Growth inhibition of human HOP62 cells assessed as cell growth at 10 uM after 48 hrs by sulforhodamine B assay; type: functional; settings: HOP-62, 48 h, read-out: Activity; in short: as §3
[2] = Growth inhibition of human EKVX cells assessed as cell growth at 10 uM after 48 hrs by sulforhodamine B assay; type: functional; settings: read-out: Activity; in short: as §3
MDA-MB-231 [3] = test: Growth inhibition of human MDA-MB-231 cells after 48 hrs by sulforhodamine B assay; type: functional; settings: MDA-MB-231, 48 h
In short: (§4)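 NCI-60 panel cells grown in RPMI 1640 with 5% FBS and 2 mM L-glutamine, seeded at 5000–40,000 cells/well and preincubated 24 h. Five 10-fold dilutions (0.001–100 µM) from DMSO stocks were added for 48 h at 37 °C. Adherent cells were fixed with cold TCA (10% final) for 60 min at 4 °C, stained with 0.4% SRB, and read at 515 nm. GI50 was set where 100×(T−T0)/(C−T0)=50.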

SK-OV-3 = test: Growth inhibition of human SKOV3 cells after 48 hrs by sulforhodamine B assay; type: functional; settings: SK-OV-3, 48 h
In short: (§5)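 NCI-60 five-dose screen. Cells were grown in RPMI 1640 with 5% FBS and 2 mM L-glutamine, plated at 5000–40,000 cells/well and incubated 24 h before dosing, with T0 plates TCA-fixed. DMSO stocks were diluted to doses of […] and exposed 48 h at 37 °C, 5% CO2. Cells were fixed with cold TCA (final 10%, 60 min, 4 °C), stained with 0.4% SRB in 1% acetic acid for 10 min, solubilized in 10 mM trizma base and read at 515 nm. GI50 is where 100×(T−T0)/(C−T0)=50.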

OVCAR-3 = test: Growth inhibition of human OVCAR3 cells after 48 hrs by sulforhodamine B assay; type: functional; settings: OVCAR-3, 48 h; in short: as §4
UACC-62 = test: Growth inhibition of human UACC62 cells after 48 hrs by sulforhodamine B assay; type: functional; settings: UACC-62, 48 h; in short: as §5
M14 = test: Growth inhibition of human M14 cells after 48 hrs by sulforhodamine B assay; type: functional; settings: M14, 48 h
In short: (§6)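 NCI-60 screen: cells in RPMI 1640 with 5% FBS and 2 mM glutamine, 5000–40,000 cells/well, preincubated 24 h. Five concentrations (10-fold dilutions; 100 to 0.001 µM) applied for 48 h at 37 °C. TCA fixation, SRB stain, absorbance at 515 nm. Time-zero plates included; GI50 where 100×(T−T0)/(C−T0)=50.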

HCT-15 = test: Growth inhibition of human HCT15 cells after 48 hrs by sulforhodamine B assay; type: functional; settings: HCT-15, 48 h; in short: as §6
[4] = Growth inhibition of human HCC2998 cells after 48 hrs by sulforhodamine B assay; type: functional; settings: HCC 2998, 48 h; in short: as §6
NCI-H23 = test: Growth inhibition of human NCI-H23 cells after 48 hrs by sulforhodamine B assay; type: functional; settings: NCI-H23, 48 h; in short: as §4
CCRF-CEM = test: Growth inhibition of human CCRF-CEM cells after 48 hrs by sulforhodamine B assay; type: functional; in short: as §6
MDA-MB-231 [5] = test: Antiproliferative activity against human MDA-MB-231 cells by MTT assay; type: functional, cell-based
In short: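 Cells plated at 8 × 10^3/well (MDA-MB-231) or 10^4/well (MCF7) in 96-well plates. Compounds fed in media with 5% FBS (MDA-MB-231) or 1% FBS (MCF7). MTT read-out of viable cells.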

[6] = Antiproliferative activity against mouse +SA cells by MTT assay; type: functional, cell-based; settings: +SA cell
In short: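 Mouse +SA mammary epithelial cells in serum-free DMEM/F12 with BSA, transferrin, insulin and EGF. Compounds from DMSO stock conjugated to BSA (overnight, 37 °C); 0–40 µM, final DMSO <0.1%. MTT 0.42 mg/mL for 4 h at 37 °C, isopropanol solubilization, OD 570 nm. Cell number from a standard curve; IC50 by non-linear regression.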

| SMILES | growth at 10 µM (T47D) [%] | growth at 10 µM (MDA-MB-231 [1]) [%] | growth at 10 µM (MCF7) [%] | growth at 10 µM (TK-10) [%] | growth at 10 µM (SN12C) [%] | growth at 10 µM (RXF 393) [%] | growth at 10 µM (SK-MEL-5) [%] | growth at 10 µM (SF-295) [%] | growth at 10 µM (HT-29) [%] | growth at 10 µM (COLO 205) [%] | growth at 10 µM (HOP-62) [%] | GI50 (MDA-MB-231 [3]) [µM] | GI50 (SK-OV-3) [µM] | GI50 (OVCAR-3) [µM] | GI50 (UACC-62) [µM] | GI50 (M14) [µM] | GI50 (HCT-15) [µM] | GI50 [4] [µM] | GI50 (NCI-H23) [µM] | GI50 (CCRF-CEM) [µM] | also measured |
| --- | --- | --- | --- | --- | --- | --- | --- | --- | --- | --- | --- | --- | --- | --- | --- | --- | --- | --- | --- | --- | --- |
| CC(C)=CCC/C(C)=C/CC/C(C)=C/CC[C@]1(C)CCc2c3c(c(C)c(C)c2O1)OCN(CCCCO)C3 | 59.1 | 37.9 | 10.1 | 101 | 76.8 | 78.2 | 91 | 97.2 | 54.4 | -16 | 75 | 2.34 | 5.41 | 3.85 | > 10 | 5.99 | 4.8 | 1.84 | > 10 | 3.45 | growth at 10 µM [2]: 108%; IC50 (MDA-MB-231 [5]): 13.8 µM; IC50 [6]: 2.2 µM |
| CC(C)=CCC/C(C)=C/CC/C(C)=C/CC[C@]1(C)CCc2c3c(cc(C)c2O1)OCN(CCCCO)C3 | -7.14 | -48.2 | -81.2 | 88.4 | 19.3 | -96.3 | 37.1 | 57.3 | 2.06 | -76.8 | -84.5 | 17.9 | 16.4 | 17.2 | 17.5 | 21 | 17.7 | 9.78 | 17.5 | 14.5 | growth at 10 µM [2]: 85.4%; IC50 (MDA-MB-231 [5]): > 5 µM; IC50 [6]: 1.8 µM |
| CC(C)=CCC/C(C)=C/CC/C(C)=C/CC[C@]1(C)CCc2c3c(c(C)c(C)c2O1)OCN(CCCCCCCCO)C3 | 56.1 | 40.7 | 4.37 | 93.5 | 65.8 | -10.7 | 83.7 | 48.1 | 31.1 | 14.9 | 63.2 | 2.89 | 2.63 | 2.79 | 2.51 | 3.02 | 3.32 | 2.73 | 3.16 | 3.34 | IC50 (MDA-MB-231 [5]): > 20 µM; IC50 [6]: 1.4 µM |
| CC(C)=CCC/C(C)=C/CC/C(C)=C/CC[C@]1(C)CCc2c3c(cc(C)c2O1)OCN(CCCCCCCCO)C3 | -67 | -69.6 | -93.3 | 51.2 | -70.7 | -97.1 | 19.1 | -83.8 | -77.2 | -94.5 | -99 | 1.1 | 2.24 | 0.811 | 4.79 | 1.14 | 3 | 0.583 | 4.4 | 0.865 | growth at 10 µM [2]: -53.4%; IC50 (MDA-MB-231 [5]): 11.7 µM; IC50 [6]: 0.79 µM |
| CC(C)=CCC/C(C)=C/CC/C(C)=C/CC[C@]1(C)CCc2c3c(c(C)c(C)c2O1)OCN(CCCCCCO)C3 | 8.28 | 9.83 | -69.5 | 97.9 | 66.5 | 22.4 | 95.2 | 61.7 | 17.4 | 31.8 | -23.3 | 2.75 | 2.57 | 2.82 | 2.67 | 3.11 | 2.69 | 2.62 | 2.84 | 2.73 | IC50 (MDA-MB-231 [5]): > 10 µM; IC50 [6]: 2.1 µM |
| CC(C)=CCC/C(C)=C/CC/C(C)=C/CC[C@]1(C)CCc2c3c(cc(C)c2O1)OCN(CCCCCCO)C3 | -51.6 | -28.4 | -90.4 | 88.4 | 40.3 | -95.6 | 20.9 | -74.7 | -25.8 | -79.6 | -94.5 | 0.782 | 2.62 | 0.702 | 4.85 | 0.979 | 1.1 | 0.663 | 4.57 | 0.866 | IC50 (MDA-MB-231 [5]): > 5 µM; IC50 [6]: 1.3 µM |
